The record followed here is ChEMBL document CHEMBL4190366, “Discovery and synthesis of novel Wogonin derivatives with potent antitumor activity in vitro” (Eur J Med Chem, 2017).

In general, IC50 refers to the concentration that gives 50% inhibition.

Molecules are shown by their SMILES. Active and inactive are the calls of the source. No cut-off for these calls is given here.

One assay relates to B16. Put plainly: Cytotoxicity in mouse B16 cells assessed as reduction in cell viability incubated for 72 hrs by MTT assay. The following applies: B16, 72 h. It counts as functional, cell-based. The procedure, abridged:
(§1)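 Cells pre-incubated 24 h at 37 °C, 5% CO2, then exposed to a range of compound concentrations for 72 h. Viability read as mitochondrial MTT-to-formazan conversion, absorbance at 570 nm.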

For a further assay, the system named is A549. Put plainly: Cytotoxicity in human A549 cells assessed as reduction in cell viability incubated for 72 hrs by MTT assay. Conditions: A549, 72 h. A general note: Tetrazolium dyes change colour on reduction, which living cells bring about.
Another assay deals with MCF7. Put plainly: Cytotoxicity in human MCF7 cells assessed as reduction in cell viability incubated for 72 hrs by MTT assay. It counts as functional, cell-based. Conditions: MCF7, 72 h. Put shortly: as §1
For assay [1], the system named is HepG2. Put plainly: Cytotoxicity in human HepG2 cells assessed as reduction in cell viability incubated for 72 hrs by MTT assay. It counts as functional, cell-based. Conditions: HepG2, 72 h. The procedure, abridged:
as §1

Assay [2] has as its system HepG2. Put plainly: Induction of apoptosis in human HepG2 cells assessed as apoptosis level at 6 uM incubated for 24 hrs by FITC-labelled Annexin V/PI staining based flow cytometry (reference value: 3.4%). It counts as functional. Put shortly: (§2)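 HepG2 treated 24 h with 2, 4 or 6 µM; 0.1% DMSO vehicle control. Stained with FITC-Annexin V/PI and analysed by flow cytometry 10-15 min after staining. Annexin V+/PI- counted as early/median apoptotic, Annexin V+/PI+ as late apoptotic.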
For orientation: A flow cytometer gives signals particle by particle.

In assay [3] the test system is HepG2. Put plainly: Induction of apoptosis in human HepG2 cells assessed as apoptosis level incubated for 24 hrs by FITC-labelled Annexin V/PI staining based flow cytometry. It counts as functional, cell-based. Put shortly:
as §2

Assay [4] relates to HepG2. Put plainly: Induction of ROS generation in human HepG2 cells at 2 to 6 uM incubated for 24 hrs by DCFH-DA staining based flow cytometry. The class given is functional, cell-based. The procedure, abridged: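 HepG2 seeded at 6×10^4 cells/well and grown 24 h, then treated 24 h with 2, 4 or 6 µM. Washed with PBS and serum-free medium, loaded with serum-free DCFH-DA 30 min at 37 °C, washed twice cold. Fluorescence read by flow cytometry at 488/525 nm. Mean ± SEM, n = 3.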

Assay [5] concerns HepG2. Put plainly: Induction of apoptosis in human HepG2 cells assessed as apoptosis level at 2 to 4 uM incubated for 24 hrs by FITC-labelled Annexin V/PI staining based flow cytometry. It counts as functional, cell-based. The procedure, abridged:
as §2

For `CN1CCN(CCCOc2c(OCc3ccccc3)cc(O)c3c(=O)cc(-c4ccccc4)oc23)CC1`, the IC50 was found to be 3.76 µM in the assay on B16, 3.94 µM in the assay on A549, 1.02 µM with MCF7 and 3.11 µM in the assay on HepG2 [1].

On to `COc1c(OCCCCN2CCN(C)CC2)cc(O)c2c(=O)cc(-c3ccc(Br)cc3)oc12`, for which the IC50 with B16 is 4.33 µM; in the assay on A549 it was 2.13 µM; in the assay with MCF7, 3.21 µM; in the assay on HepG2 [1] it was 2.32 µM.

Take `O=c1[nH]cc(F)c(=O)[nH]1` [FLUOROURACIL]: the IC50 is 1.19 µM in the assay on B16 and 14.7 µM with MCF7.

Turning to `CCN(CC)CCCOc1c(OCc2ccccc2)cc(O)c2c(=O)cc(-c3ccccc3)oc12`, the IC50 in the assay on B16 is 4.9 µM; in the assay on A549 it was 3.62 µM; in the assay on MCF7, 3.21 µM; with HepG2 [1], 3.01 µM.

Consider `O=c1cc(-c2ccccc2)oc2c(OCCCN3CCCC3)c(OCc3ccccc3)cc(O)c12`, for which the IC50 with B16 came out at 7.98 µM; with A549, 4.72 µM; in the assay on MCF7, 2.23 µM; in the assay on HepG2 [1], 2.66 µM.

`CCN(CC)CCCCOc1c(OCc2ccccc2)cc(O)c2c(=O)cc(-c3ccccc3)oc12`: the IC50 with B16 was 4.88 µM; with A549 it was 3.91 µM; with MCF7 it was 1.92 µM; with HepG2 [1] it was 1.65 µM.

Turning to `COc1c(OCCCCN2CCN(C)CC2)cc(O)c2c(=O)cc(-c3ccc(F)cc3)oc12`, the IC50 in the assay with B16 came out at 4.32 µM; with A549, 2.22 µM; in the assay with MCF7, 3.86 µM; in the assay with HepG2 [1], 2.81 µM.

For `COc1c(OCCCCN2CCN(C)CC2)cc(O)c2c(=O)cc(-c3ccc(F)cc3Br)oc12`, the half-maximal inhibitory concentration (IC50) in the assay with B16 was determined as 3.44 µM; with A549 it was 2.98 µM; in the assay on MCF7, 3.09 µM; with HepG2 [1], 2.13 µM.

Turning to `O=c1cc(-c2ccccc2)oc2c(OCCCCN3CCOCC3)c(OCc3ccccc3)cc(O)c12`, the IC50 came to 5.41 µM in the assay on B16, 6.6 µM with A549, 9.9 µM in the assay on MCF7 and 3.29 µM with HepG2 [1].

As for `CN(C)CCCCOc1c(OCc2ccccc2)cc(O)c2c(=O)cc(-c3ccccc3)oc12`, the IC50 is 3.22 µM in the assay with B16, 1.09 µM with A549, 3.21 µM with MCF7 and 2.09 µM with HepG2 [1].

Take `COc1ccc(-c2cc(=O)c3c(O)cc(OCCCCN4CCN(C)CC4)c(OC)c3o2)cc1`: the IC50 in the assay with B16 came out at 4.1 µM; with A549 it was 2.32 µM; in the assay on MCF7, 3.98 µM; with HepG2 [1], 4.2 µM.

As for `COc1ccccc1-c1cc(=O)c2c(O)cc(OCCCCN3CCN(C)CC3)c(OC)c2o1`, the IC50 came to 9.3 µM in the assay with B16, 6.79 µM in the assay with A549, 5.43 µM in the assay on MCF7 and 2.33 µM in the assay on HepG2 [1].

For the compound `CN1CCN(CCCCOc2c(OCc3ccccc3)cc(O)c3c(=O)cc(-c4ccccc4)oc23)CC1`, the Activity was 20.7% with HepG2 [2], “Dose-dependent effect” with HepG2 [3] and “Dose-dependent effect” in the assay with HepG2 [4]. Also, the IC50 with B16 turned out to be 2.37 µM; in the assay on A549, 2.91 µM; in the assay on MCF7, 2.93 µM; in the assay on HepG2 [1] it was 1.5 µM. The result in the assay with HepG2 [5] was inactive.

Turning to `O=c1cc(-c2ccccc2)oc2c(OCCN(CCO)CCO)c(OCc3ccccc3)cc(O)c12`, the IC50 in the assay with B16 came to 3.69 µM; in the assay with A549, 6.4 µM; with MCF7, 6.07 µM; in the assay on HepG2 [1], 3.17 µM.

On to `CN1CCN(CCCCOc2c(OCc3nc4ccccc4s3)cc(O)c3c(=O)cc(-c4ccccc4)oc23)CC1`, for which the IC50 was 2.78 µM in the assay with B16, 1.06 µM in the assay with A549, 4.85 µM with MCF7 and 5.44 µM with HepG2 [1].

Take `COc1c(OCCCCN2CCN(C)CC2)cc(O)c2c(=O)cc(-c3ccc(Cl)cc3)oc12`: the IC50 in the assay on B16 was 2.09 µM; in the assay with A549 it was 1.43 µM; with MCF7, 3.21 µM; in the assay on HepG2 [1], 3.75 µM.

Consider `COc1c(OCCCCN2CCN(C)CC2)cc(O)c2c(=O)cc(-c3ccc(C)cc3)oc12`, for which the IC50 in the assay on B16 turned out to be 5.43 µM; with A549, 3.81 µM; with MCF7 it was 4.02 µM; in the assay on HepG2 [1], 1 µM.

Consider `COc1c(OCCCCN2CCN(C)CC2)cc(O)c2c(=O)cc(-c3ccc([N+](=O)[O-])cc3)oc12`, for which the IC50 was found to be 2.89 µM in the assay with B16, 3.21 µM in the assay with A549, 4.09 µM in the assay with MCF7 and 2.62 µM in the assay with HepG2 [1].

For the compound `Cc1ccc(COc2cc(O)c3c(=O)cc(-c4ccccc4)oc3c2OCCCCN2CCN(C)CC2)cc1`, the IC50 with B16 was 3.29 µM; with A549 it was 3.2 µM; in the assay on MCF7, 2.22 µM; with HepG2 [1] it was 5.09 µM.

For `O=c1cc(-c2ccccc2)oc2c(OCCCN3CCOCC3)c(OCc3ccccc3)cc(O)c12`, the IC50 is 10 µM in the assay on B16, 8.91 µM in the assay with A549, 8.72 µM in the assay with MCF7 and 2.43 µM in the assay on HepG2 [1].

Regarding `CN(C)CCCOc1c(OCc2ccccc2)cc(O)c2c(=O)cc(-c3ccccc3)oc12`, the IC50 was determined as 5.42 µM in the assay with B16, 2.91 µM in the assay on A549, 3.21 µM in the assay on MCF7 and 4.95 µM in the assay on HepG2 [1].

With `O=c1cc(-c2ccccc2)oc2c(OCCCN(CCO)CCO)c(OCc3ccccc3)cc(O)c12`, the IC50 in the assay with B16 stood at 6.89 µM; in the assay on A549, 3.15 µM; in the assay with MCF7, 4.23 µM; in the assay with HepG2 [1] it was 3.55 µM.

In the case of `COc1c(OCCCCN2CCN(C)CC2)cc(O)c2c(=O)cc(-c3cccc(F)c3)oc12`, the IC50 was determined as 4.52 µM with B16, 2.09 µM in the assay on A549, 2.89 µM in the assay with MCF7 and 2.58 µM in the assay with HepG2 [1].

Turning to `CN1CCN(CCCCOc2c(OCc3nc4ccccc4o3)cc(O)c3c(=O)cc(-c4ccccc4)oc23)CC1`, the IC50 in the assay on B16 is 2.08 µM; in the assay on A549, 3.87 µM; in the assay with MCF7, 4.98 µM; with HepG2 [1], 4.11 µM.

As for `O=c1cc(-c2ccccc2)oc2c(OCCCCN3CCCC3)c(OCc3ccccc3)cc(O)c12`, the IC50 turned out to be 3.21 µM in the assay on B16, 1.1 µM with A549, 1.89 µM in the assay on MCF7 and 4.66 µM with HepG2 [1].

`CN1CCN(CCCCOc2c(OCc3cccs3)cc(O)c3c(=O)cc(-c4ccccc4)oc23)CC1`: the IC50 is 2.12 µM in the assay on B16, 2.1 µM in the assay on A549, 3.18 µM in the assay on MCF7 and 4.56 µM in the assay with HepG2 [1].

On to `CN1CCN(CCCCOc2c(OCc3ccco3)cc(O)c3c(=O)cc(-c4ccccc4)oc23)CC1`, for which the IC50 turned out to be 3.53 µM in the assay on B16, 3.6 µM in the assay on A549, 2.77 µM in the assay on MCF7 and 4.11 µM with HepG2 [1].

For the compound `O=c1cc(-c2ccccc2)oc2c(OCCCCN(CCO)CCO)c(OCc3ccccc3)cc(O)c12`, the concentration for half-maximal inhibition (IC50) in the assay on B16 amounted to 3.76 µM; in the assay with A549 it was 4.35 µM; in the assay with MCF7, 1.09 µM; with HepG2 [1], 3.14 µM.

For `COc1c(O)cc(O)c2c(=O)cc(-c3ccccc3)oc12` [WOGONIN], the IC50 in the assay on B16 is 26.4 µM; in the assay on A549, 20.1 µM; in the assay with MCF7, 28 µM; with HepG2 [1], 19.5 µM.

Take `CN1CCN(CCOc2c(OCc3ccccc3)cc(O)c3c(=O)cc(-c4ccccc4)oc23)CC1`: the IC50 in the assay on B16 was determined as 4.37 µM; with A549 it was 4.41 µM; in the assay with MCF7, 4.43 µM; with HepG2 [1] it was 2.89 µM.

In the case of `COc1c(OCCCCN2CCN(C)CC2)cc(O)c2c(=O)cc(-c3ccc(C(F)(F)F)cc3)oc12`, the IC50 with B16 worked out at 4.99 µM; with A549, 2.89 µM; in the assay with MCF7, 2.98 µM; in the assay with HepG2 [1] it was 2.4 µM.
